Drawing on ChEMBL document CHEMBL1139359, “Novel chemotactic For-Met-Leu-Phe-OMe (fMLF-OMe) analogues based on met residue replacement by 4-amino-proline scaffold: synthesis and bioactivity” (2009), this text covers Activity and inhibition for seven molecules.

In test [1] the test system is Neutrophil. The experiment in a line: Induction of chemotactic activity in human neutrophil at 0.1 nM. Format: functional. A digest of the protocol: (§1)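 Neutrophils from healthy donors were purified by dextran sedimentation, Ficoll-Paque centrifugation and hypotonic red-cell lysis, then held in KRPG pH 7.4. Peptide placed in lower well of a 48-well microchemotaxis chamber, diluted in KRPG with 1 mg/mL BSA, tested at 10^–13 to 10^–5 M. Migration into filter scored by leading-front method. C.I. = (test − buffer migration)/buffer migration. Mean of six experiments run in duplicate.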

For test [2], the system named is Neutrophil. The test is described as follows: Induction of superoxide anion radicals production in human neutrophil at 10 uM. The format is functional. A digest of the protocol: (§2)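 Donor neutrophils (dextran/Ficoll/hypotonic lysis, KRPG pH 7.4) pretreated with 5 µg/mL cytochalasin B for 5 min. Peptide then added at 10^–10–5·10^–5 M at 37 °C in microplate reader. Cytochrome c reduction read as absorbance difference 550 vs 468 nm (absorptivity 18.5 mmol^–1 cm^–1). Expressed as net nmol O2− per 10^6 cells per 5 min, mean of six experiments in duplicate.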

For test [3], the system named is Neutrophil. The test is described as follows: Induction of lysozyme release in human neutrophil at 1 uM. Format: functional. A digest of the protocol: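 Cells at 3×10^6/well, in triplicate wells, preincubated with 5 µg/mL cytochalasin B at 37 °C for 15 min, then peptide (final 10^–10–5·10^–5 M) for 15 min. Plates spun 400g for 5 min. Supernatant lysozyme measured nephelometrically as rate of Micrococcus lysodeikticus cell-wall lysis at 465 nm. Expressed as net % of total content released by 0.1% Triton X-100. Mean of five experiments in duplicate.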

Test [4] has as its system Neutrophil. The test is described as follows: Inhibition of fMLF-OMe-induced lysozyme release in human neutrophil assessed as lysis of Micrococcus lysodeikticus cell wall by nephelometry. The format is functional, cell-based.
In test [5] the test system is Neutrophil. The experiment in a line: Induction of chemotactic activity in human neutrophil assessed as chemotactic index at 1 nM. Format: functional. A digest of the protocol:
as §1

Test [6] deals with Neutrophil. The test is described as follows: Induction of superoxide anion radicals production in human neutrophil at 1 uM. The format is functional. A digest of the protocol: as §2
The test system of test [7] is Neutrophil. The experiment in a line: Inhibition of fMLF-OMe-induced superoxide anion radicals production in human neutrophil. The format is functional, cell-based.
For test [8], the system named is Neutrophil. The experiment in a line: Inhibition of fMLF-OMe-induced chemotactic index in human neutrophil at 100 uM. The following applies: for inhibition at 100 µM: Homo sapiens, Neutrophil. Format: functional. Also noted: Activity: scale not given: the % may be the effect or the level left. The method in brief:
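Human neutrophils, chemotaxis toward 10 nM fMLF-OMe in microchemotaxis chamber, measured with increasing concentrations of test peptide. Inhibition scored on chemotactic index (test − buffer migration over buffer migration), with migration assessed by leading-front method.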

Calls of active or inactive are those of the source. No cut-off for these calls is given here.

In the case of `COC(=O)[C@H](Cc1ccccc1)NC(=O)[C@H](CC(C)C)NC(=O)[C@@H]1C[C@H](NC=O)CN1C=O`, the Activity in the test with Neutrophil [1] turned out to be 0.7; in the test with Neutrophil [2] (in the assay text read “1 uM” for “10 uM”) it was 4 nmol; in the test on Neutrophil [3] it was 24%. Further, the result in the test on Neutrophil [4] was inactive.
On to `COC(=O)[C@H](Cc1ccccc1)NC(=O)[C@H](CC(C)C)NC(=O)[C@H](CCSC)NC=O`, for which the figures for the Activity with Neutrophil [5], in the test with Neutrophil [6] and in the test with Neutrophil [3] were 1.1, 52 nmol and 60%, respectively.
In the case of `COC(=O)[C@H](Cc1ccccc1)NC(=O)[C@H](CC(C)C)NC(=O)[C@@H]1C[C@H](NC=O)CN1C(=O)OC(C)(C)C`, the values for the Activity in the test with Neutrophil [5], in the test on Neutrophil [2] and in the test with Neutrophil [3] were 0.34, 2 nmol and 12%, respectively. The outcome in the test with Neutrophil [7] was inactive.
`COC(=O)[C@H](Cc1ccccc1)NC(=O)[C@H](CC(C)C)NC(=O)[C@@H]1C[C@H](NC(=O)OC(C)(C)C)CN1C(=O)OC(C)(C)C`: the Activity with Neutrophil [5] is 0.4; in the test with Neutrophil [2], 14.6 nmol; in the test on Neutrophil [3], 12%. Further, the inhibition (commonly how much of the control response was suppressed) at 100 µM with Neutrophil [8] was found to be 60%. For the same molecule, the result with Neutrophil [4] was inactive.
With `COC(=O)[C@H](Cc1ccccc1)NC(=O)[C@H](CC(C)C)NC(=O)[C@@H]1C[C@@H](NC=O)CN1C(=O)OC(C)(C)C`, the Activity in the test with Neutrophil [5] was 0.4; in the test with Neutrophil [2], 1 nmol; with Neutrophil [3], 13%; in the test with Neutrophil [8], 73%. Also, the outcome in the test on Neutrophil [7] was inactive.
On to `COC(=O)[C@H](Cc1ccccc1)NC(=O)[C@H](CC(C)C)NC(=O)[C@@H]1C[C@@H](NC(=O)OC(C)(C)C)CN1C(=O)OC(C)(C)C`, for which the Activity is on record as 0.45 in the test on Neutrophil [1], 2 nmol with Neutrophil [2] and 18% in the test with Neutrophil [3]. In the test with Neutrophil [8], this molecule gave an inhibition at 100 µM of 60%. Also, the outcome with Neutrophil [4] was inactive.
Turning to `COC(=O)[C@H](Cc1ccccc1)NC(=O)[C@H](CC(C)C)NC(=O)[C@@H]1C[C@@H](NC=O)CN1C=O`, the results for the Activity in the test on Neutrophil [1], in the test with Neutrophil [6] and with Neutrophil [3] were 0.75, 5 nmol and 15%, respectively. Moreover, the outcome in the test on Neutrophil [4] was inactive.
